Activity calls are given as the source filed them. The calls are words filed in the database; no cut-off is given here.
What was measured:
[1] = Drug uptake in brain of cPP-induced feeding rat model at 3 mg/kg, po after 4 hrs; type: ADME, organism-based; design: dose 3 mg/kg, route oral; conditions: read-out: Drug uptake
Summary of the method: (§1)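 Satellite rats (n = 2/dose) sampled each week alongside the cPP feeding test; Lu-series dosed po at 3, 10 or 30 mg/kg as suspension in 20% HP-β-cyclodextrin; plasma (ng/mL) and brain tissue (ng/g) levels taken at 1, 2, 4, 6 and 24 h post-dose; mean ± SD reported.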

[2] = organism: Rattus norvegicus; test: Inhibition of food intake in rat after 24 hrs starvation; type: functional, organism-based
[3] = Plasma concentration in cPP-induced feeding rat model at 3 mg/kg, po after 4 hrs; type: ADME, organism-based; design: dose 3 mg/kg, route oral
Summary of the method: (§2)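 Satellite rats (n = 2/dose per week), cannulated in the lateral cerebral ventricle for the feeding study, dosed orally at 3, 10 or 30 mg/kg as a suspension in 20% HP-β-cyclodextrin. Plasma was sampled 1, 2, 4, 6 or 24 h after dosing, alongside i.c.v. cPP (0.6 nmol) feeding tests. Values are given as mean with SD.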

[4] = Oral bioavailability in Sprague-Dawley rat at 2 mg/kg by HPLC analysis; type: ADME, organism-based; conditions: in vivo
Summary of the method: (§3)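 Male Sprague-Dawley rats (200–250 g, n = 2) with jugular and carotid cannulae, dosed 1 mg/kg iv and 2 mg/kg po in crossover after 24 h washout. Vehicle was 20% beta cyclodextrin, pH adjusted with methanesulfonic acid to give a solution. Automated serial blood sampling took 12 time points over 24 h. Plasma was quantified by HPLC-MS/MS, with noncompartmental analysis.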

[5] = Half life in mouse at 1 mg/kg, iv and 2 mg/kg, po by HPLC analysis; type: ADME, organism-based; conditions: in vivo
[6] = molecular target: T1, Neuropeptide Y receptor type 1 (Homo sapiens, UniProt P25929); test: Antagonist activity at human NPY1 receptor assessed as calcium mobilization by FLIPR assay; type: functional
T1 sequence (P25929 whole entry): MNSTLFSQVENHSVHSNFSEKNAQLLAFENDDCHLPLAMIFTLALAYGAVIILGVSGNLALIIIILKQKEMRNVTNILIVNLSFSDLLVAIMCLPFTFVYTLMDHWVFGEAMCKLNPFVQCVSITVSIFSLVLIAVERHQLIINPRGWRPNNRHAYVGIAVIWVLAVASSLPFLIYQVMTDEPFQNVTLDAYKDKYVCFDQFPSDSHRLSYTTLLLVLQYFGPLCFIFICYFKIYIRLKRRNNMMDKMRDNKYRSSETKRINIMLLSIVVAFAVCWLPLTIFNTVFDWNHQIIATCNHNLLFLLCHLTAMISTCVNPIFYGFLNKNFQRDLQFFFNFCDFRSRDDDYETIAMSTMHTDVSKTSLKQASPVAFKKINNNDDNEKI

[7] = Plasma concentration in cPP-induced feeding rat model at 30 mg/kg, po after 1 hr; type: ADME, organism-based; design: dose 30 mg/kg, route oral; summary of the method: as §2
[8] = Volume of distribution at steady state in Sprague-Dawley rat at 1 mg/kg, iv and 2 mg/kg, po by HPLC analysis; type: ADME, organism-based; conditions: in vivo, read-out: Vdss; summary of the method: as §3
[9] = Tmax in mouse at 1 mg/kg, iv and 2 mg/kg, po by HPLC analysis; type: ADME, organism-based; conditions: in vivo
[10] = Drug uptake in brain of cPP-induced feeding rat model at 3 mg/kg, po after 6 hrs; type: ADME, organism-based; design: dose 3 mg/kg, route oral; conditions: read-out: Drug uptake; summary of the method: as §1
[11] = Apparent permeability from apical to basolateral side of the human Caco2 cells; type: ADME, cell-based; conditions: Caco-2
[12] = Drug uptake in brain of cPP-induced feeding rat model at 30 mg/kg, po after 6 hrs; type: ADME, organism-based; design: dose 30 mg/kg, route oral; conditions: read-out: Drug uptake; summary of the method: as §1
[13] = molecular target: T2, Neuropeptide Y receptor type 5 (Homo sapiens, UniProt Q15761); test: Antagonist activity at human NPY5 receptor assessed as calcium mobilization by FLIPR assay; type: functional
T2 sequence (Q15761 whole entry): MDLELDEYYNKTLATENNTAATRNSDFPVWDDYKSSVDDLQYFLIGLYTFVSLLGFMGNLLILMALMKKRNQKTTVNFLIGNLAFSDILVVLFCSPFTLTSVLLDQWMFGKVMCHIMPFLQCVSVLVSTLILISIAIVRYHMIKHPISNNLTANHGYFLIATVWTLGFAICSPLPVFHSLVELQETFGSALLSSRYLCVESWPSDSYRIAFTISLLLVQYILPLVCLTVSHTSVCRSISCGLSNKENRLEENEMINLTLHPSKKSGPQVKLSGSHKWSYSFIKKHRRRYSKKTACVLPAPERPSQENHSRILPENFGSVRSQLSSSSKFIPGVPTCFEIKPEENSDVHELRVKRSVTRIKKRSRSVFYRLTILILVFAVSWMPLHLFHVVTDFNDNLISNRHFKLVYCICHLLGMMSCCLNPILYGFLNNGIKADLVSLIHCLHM

[14] = molecular target: Cytochrome P450 2C19 (Homo sapiens, UniProt P33261); test: Inhibition of CYP2C19; type: ADME
Cytochrome P450 2C19, sequence (P33261 whole entry): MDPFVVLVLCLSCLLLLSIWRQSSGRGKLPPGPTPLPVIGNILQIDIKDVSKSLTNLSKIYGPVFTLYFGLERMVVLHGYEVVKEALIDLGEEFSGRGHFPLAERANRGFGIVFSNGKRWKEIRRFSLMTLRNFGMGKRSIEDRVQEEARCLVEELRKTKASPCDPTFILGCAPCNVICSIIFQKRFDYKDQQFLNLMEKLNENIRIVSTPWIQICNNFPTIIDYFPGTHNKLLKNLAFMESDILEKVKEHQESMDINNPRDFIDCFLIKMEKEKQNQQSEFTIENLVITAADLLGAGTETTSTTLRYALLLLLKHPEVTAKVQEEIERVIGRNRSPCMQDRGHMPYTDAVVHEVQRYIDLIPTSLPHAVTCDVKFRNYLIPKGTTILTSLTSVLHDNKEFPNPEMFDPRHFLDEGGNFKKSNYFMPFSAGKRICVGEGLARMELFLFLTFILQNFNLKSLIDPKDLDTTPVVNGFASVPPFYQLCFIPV

[15] = Tmax in Sprague-Dawley rat at 1 mg/kg, iv and 2 mg/kg, po by HPLC analysis; type: ADME, organism-based; conditions: in vivo
Summary of the method: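 Male Sprague–Dawley rats (n = 2) with jugular and carotid cannulae, 200–250 g, dosed 1 mg/kg iv and 2 mg/kg po in crossover after a 24 h washout. Vehicle was 20% beta-cyclodextrin, pH adjusted with methanesulfonic acid. Twelve serial blood samples were taken over 24 h, plasma measured by HPLC-MS/MS, and parameters derived by noncompartmental analysis.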

[16] = molecular target: Cytochrome P450 2D6 (Homo sapiens, UniProt P10635); test: Inhibition of CYP2D6; type: ADME
Cytochrome P450 2D6, sequence (P10635 whole entry): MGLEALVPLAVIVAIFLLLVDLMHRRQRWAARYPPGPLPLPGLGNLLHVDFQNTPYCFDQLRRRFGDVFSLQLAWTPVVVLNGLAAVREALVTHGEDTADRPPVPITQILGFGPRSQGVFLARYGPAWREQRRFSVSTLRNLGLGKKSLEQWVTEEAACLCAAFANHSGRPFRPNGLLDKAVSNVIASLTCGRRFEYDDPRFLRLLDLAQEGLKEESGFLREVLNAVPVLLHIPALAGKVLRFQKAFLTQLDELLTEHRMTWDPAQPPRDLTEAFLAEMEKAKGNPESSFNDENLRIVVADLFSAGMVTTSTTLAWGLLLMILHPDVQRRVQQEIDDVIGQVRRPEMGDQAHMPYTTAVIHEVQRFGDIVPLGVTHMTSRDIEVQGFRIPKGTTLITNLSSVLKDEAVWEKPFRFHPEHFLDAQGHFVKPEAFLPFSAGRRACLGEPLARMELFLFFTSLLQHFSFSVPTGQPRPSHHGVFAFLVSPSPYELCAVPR

[17] = molecular target: T3, 5-hydroxytryptamine receptor 1A (Homo sapiens, UniProt P08908); test: Binding affinity to human 5HT1A receptor
T3 sequence (P08908 whole entry): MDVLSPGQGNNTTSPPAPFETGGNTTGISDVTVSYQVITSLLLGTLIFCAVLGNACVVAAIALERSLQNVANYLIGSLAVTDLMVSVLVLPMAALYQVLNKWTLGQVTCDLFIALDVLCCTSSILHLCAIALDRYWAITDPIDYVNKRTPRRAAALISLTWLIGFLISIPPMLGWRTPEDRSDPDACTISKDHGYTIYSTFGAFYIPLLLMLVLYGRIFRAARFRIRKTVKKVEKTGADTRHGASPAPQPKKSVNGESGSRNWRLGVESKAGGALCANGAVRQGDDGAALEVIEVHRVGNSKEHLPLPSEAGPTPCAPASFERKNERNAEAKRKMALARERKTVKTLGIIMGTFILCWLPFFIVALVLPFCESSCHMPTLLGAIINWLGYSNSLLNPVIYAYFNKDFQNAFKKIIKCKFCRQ

[18] = Plasma concentration in cPP-induced feeding rat model at 30 mg/kg, po after 4 hrs; type: ADME, organism-based; design: dose 30 mg/kg, route oral; summary of the method: as §2
[19] = Drug uptake in rat brain at 10 mg/kg, po after 4 hrs; type: ADME, organism-based; design: dose 10 mg/kg, route oral; conditions: read-out: Drug uptake
Summary of the method: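 Rat single oral dose of 10 mg/kg, two animals; plasma and brain homogenate levels measured at 4 h and averaged; quantification limit 2 ng/mL plasma, 2 ng/g brain.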

[20] = tested on: Brain; test: Free drug level in brain of cPP-induced feeding rat model; type: ADME, tissue-based; conditions: in vivo
[21] = Plasma concentration in cPP-induced feeding rat model at 10 mg/kg, po after 4 hrs; type: ADME, organism-based; design: dose 10 mg/kg, route oral; summary of the method: as §1
[22] = Plasma concentration in cPP-induced feeding rat model at 30 mg/kg, po after 6 hrs; type: ADME, organism-based; design: dose 30 mg/kg, route oral; summary of the method: as §2
[23] = Plasma protein binding in human; type: ADME, cell-free; conditions: read-out: PPB (converted)

concentration at 4 h [1]: 52 ng/g | concentration at 4 h [3]: 52 ng/mL | bioavailability [4]: 92% | half-life [5]: 8.2 h | IC50 [6]: > 1000 nM | concentration at 1 h [7]: 267 ng/mL | Vd [8]: 3.3 L/kg | Tmax [9]: 1.3 h | concentration at 6 h [10]: 30 ng/g | Papp A→B [11]: 36.7 ×10⁻⁶ cm/s | concentration at 6 h [12]: 401 ng/g | IC50 [13]: 1.8 nM | IC50 [14]: > 10000 nM | Tmax [15]: 1.9 h | IC50 [16]: > 10000 nM | Ki [17]: 478 nM | concentration at 4 h [18]: 519 ng/mL | concentration at 4 h [19]: 460 ng/g | Drug uptake [20]: 0.4 nM | concentration at 4 h [21]: 141 ng/mL | concentration at 6 h [22]: 181 ng/mL | fraction unbound [23]: 0.018
SMILES: CS(=O)(=O)NC[C@H]1CC[C@H](Nc2nc3c(s2)CCSc2ccccc2-3)CC1
inhibition [2]: inactive
